High-throughput results deposited in PubChem BioAssay by The Scripps Research Institute Molecular Screening Center.
Sampled rows, rich in hits. Any-hit rate of the full collection: about 3%.
S1P1 ag-PAM: agonists and agonism potentiators of human S1P1 receptor | S1P1 CRE-bla cells, forskolin, beta-lactamase FRET, potentiator mode; S1P1 agonist co-added at EC20, 2 nM; 100% = saturating reference agonist, 0% = basal | actives 0.57% (n = 56,000) | activation, % at 9.5 µM;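 active = activation above a cutoff set at the mean activation of all tested compounds plus 3 SD, cut at about 54% in these data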;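 also: forskolin at 4 µM as EC80 and the EC20 agonist is SEW2871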
S1P3 ag: agonists of human S1P3 receptor; activation, % at 4.5 µM; actives 0.1% (n = 60,000); S1P3 NFAT-BLA reporter cells, agonism, FRET ratio; relative to 1 µM S1P, basal subtracted;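 active = activation above the screen-wide mean plus 3 SD, cut at about 4.5% in these data, passing the limit was not always enough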
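Measure – % activation relative to 1 µM S1P (100%), per plate · System – stable CHO line with human S1P3, Gα16, NFAT-BLA reporter · Timing – cells plated overnight, compound 4 h 37 °C, substrate 2 h RT · Technique – fluorescent BLA substrate, ex 405 nm, em 460/535 nm ratio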
HTR1E antagonist: antagonists of human 5-HT1E serotonin receptor; actives 0.99% (n = 65,000); CHO 5-HT1E Ga15 NFAT-bla reporter, FRET, antagonist; inhibition, % at 6 µM;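 active = inhibition above a set limit, the mean inhibition across every tested compound plus 3 SD, cut at about 29% in these data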;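 also: signal is the 460 over 535 nm emission ratio of beta-lactamase substrate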
Target sequence (P28566 whole entry, looked up): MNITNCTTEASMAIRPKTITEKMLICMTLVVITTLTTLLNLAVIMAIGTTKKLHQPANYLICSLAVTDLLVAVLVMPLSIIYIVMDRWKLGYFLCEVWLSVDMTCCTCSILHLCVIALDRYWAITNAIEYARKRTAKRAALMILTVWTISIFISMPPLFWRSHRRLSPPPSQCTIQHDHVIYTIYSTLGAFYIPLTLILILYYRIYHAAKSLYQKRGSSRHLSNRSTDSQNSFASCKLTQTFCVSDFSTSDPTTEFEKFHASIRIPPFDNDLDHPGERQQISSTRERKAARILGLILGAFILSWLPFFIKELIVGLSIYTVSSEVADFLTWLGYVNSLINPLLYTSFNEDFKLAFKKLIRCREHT
5HT1a ag: 5-HT1a (human) receptor agonism. activation, % at 10 µM. P08908. AID 567. CHO 5-HT1a Ga15 NFAT-bla reporter, FRET ratio; 0% basal, 100% maximal reference agonist. actives 0.56% (n = 65,000);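 active = activation above the screen-wide mean activation plus 3 SD, cut at about 19% in these data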
HTR1E agonist: agonists of human 5-HT1E serotonin receptor; CHO 5-HT1E Ga15 NFAT-bla reporter, FRET; 0% DMSO wells, 100% control agonist wells; AID 574; activation, % at 6 µM; actives 0.69% (n = 65,000); P28566;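 active = activation above a set limit, the screen-wide mean activation plus 3 SD, cut at about 8.5% in these data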
5-HT1A blocker: blocks the human serotonin 5-HT1a receptor | inhibition, % at 10 µM | AID 612 | actives 0.68% (n = 62,000) | CHO 5-HT1a Ga15 NFAT-bla reporter, antagonist mode;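 active = inhibition above the mean of all tested compounds plus 3 SD, cut at about 43% in these data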;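 also: receptor stimulated by 5-CT agonist at 100 nM near EC80; beta-lactamase reporter measured by ratiometric fluorescence of a cleavable substrate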
A number is an active result; n = inactive; x = no result given.

SMILES	S1P1 ag-PAM	S1P3 ag	HTR1E antagonist	5HT1a ag	HTR1E agonist	5-HT1A blocker
COC(=O)CC1(CC(=O)OC)C(=O)NC(=O)NC1=O	n	n	n	n	n	n
CN(C)P(=O)(C(Cl)=C(N1CCCCC1)N1CCCCC1)N(C)C	n	n	n	n	n	43
COc1ccccc1N1CCN(Cc2ccccc2F)CC1	n	n	n	n	18	n
COc1cc2nc(CN3CC=C(c4ccccc4)CC3)[nH]c(=O)c2cc1OC	n	n	n	n	n	44
COc1ccc(Cc2nccc3cc(OC)c(OC)cc23)cc1OC	n	n	41.3	n	n	x
O=C1NC(=O)C(CCc2ccncc2)(c2ccccc2)C(=O)N1	n	n	n	n	n	n
Cc1[nH]c2c(C(F)(F)F)cccc2c1CCN	n	n	n	n	66.7	n
COCc1cc(C2SCC(=O)Nc3c2c(=O)[nH]n3C(C)C)ccc1OC (centres undefined)	n	n	n	n	n	n
Cc1cc([P+](=O)O)c(C)n1-c1ccc(Br)cc1	n	n	n	n	n	n
Cc1n[nH]c(C)c1CCN	n	n	n	n	n	n
Cn1nc(N)c2c1N=P(N1CCOCC1)(N1CCOCC1)N=C2c1ccccc1	n	n	n	n	n	n
CCn1nc(-c2ccccc2)nc2c(=O)n(C)c(=O)nc1-2	73.3	n	100.6	n	n	85.2
CC(C)C(=O)N1CCN(CCN=Cc2c(O)n(C)c(=O)n(C)c2=O)CC1	n	n	n	n	n	x
Cc1cc(OCc2nn[nH]n2)c2c3c(c(=O)oc2c1)CCC3	n	n	n	n	n	n
CCCCNC(=O)c1c(N)n(CCCOC)c2nc3ccccc3nc12	x	x	n	n	n	n
Cc1[nH]c2ccccc2c1C1=CCNCC1	n	n	n	n	91	n
Clc1ccc2c(N3CCNCC3)ccnc2c1	n	n	n	n	12.2	n
CCC(=NCCN1CCCCC1)c1c(O)n(C)c(=O)n(C)c1=O	n	n	n	n	n	x
Oc1ccc(C2NCc3ccccc3-n3cccc32)cc1Cl (centres undefined)	94.4	n	n	n	n	n
CCn1c(O)c(C=NCCc2c[nH]c3ccccc23)c(=O)[nH]c1=O	n	n	n	n	16.7	n
O=C1NC(=O)C(Cc2cccs2)C(=O)N1	n	n	n	n	n	n
COc1ccc(CC2C(=O)N(C)C(=O)N(C)C2=O)c(OC)c1	n	n	n	22	n	n
CC[C@@H](CO)NC(=O)[C@@H]1C=C2c3cccc4c3c(cn4C)C[C@H]2N(C)C1	n	n	n	52.9	95.1	x
Nc1ccc(N2CCN(Cc3ccccc3Cl)CC2)c(Cl)c1	n	n	n	n	n	n
C=CCn1c(O)c(C(C)=Nc2ccc(NC(C)=O)cc2)c(=O)[nH]c1=O	n	n	n	n	n	n
SMILES	S1P1 ag-PAM	S1P3 ag	HTR1E antagonist	5HT1a ag	HTR1E agonist	5-HT1A blocker
O=C(CN1CCN(CCO)CC1)Nc1ccc(Cl)cc1C(=O)c1ccccc1	n	n	n	n	n	x
CN1CCN(CC(=O)Nc2ccc(Cl)cc2C(=O)c2ccccc2)CC1	n	n	n	n	10	n
O=C(CCCN1CCC2(CC1)C(=O)NCN2c1ccccc1)c1ccc(F)cc1	n	n	n	n	16	x
CCN(CC)CCCC(C)N=C(c1ccccc1)c1c(O)n(C)c(=O)n(C)c1=O (centres undefined)	n	n	n	n	n	x
COC(=O)CC1(Cc2ccccc2)C(=O)NC(=O)NC1=O	n	n	n	n	n	n
CCOC(=O)c1cc2c(cn1)[nH]c1ccccc12	n	n	32.3	n	n	x
Cc1ccc2c(c1)[C@@H]1CN(C)CC[C@@H]1N2C(=O)Nc1cccc(C(F)(F)F)c1	n	n	n	n	n	x
CCC(=NCCOc1ccc(Cl)cc1)c1c(O)n(C)c(=O)n(C)c1=O	62	n	n	n	n	x
Cc1nc2ccccc2c(=O)n1-c1ccccn1	n	n	n	n	n	n
CCCCC12CNCC(C)(CNC1)C2=O	n	n	n	86	n	n
CN(C)c1nc(OCCNC(=O)COc2ccc(Cl)cc2Cl)nc(N2CCCCC2)n1	x	n	101.6	n	n	n
CC(C)OC(=O)c1c(N)n(Cc2ccco2)c2nc3ccccc3nc12	n	n	28.8	n	n	x
COc1ccc(C(=O)CN2CCOCC2)cc1F	n	n	n	n	n	x
C=CCn1c(O)c(C(CC)=Nc2ccc(N(CC)CC)cc2)c(=O)[nH]c1=O	n	n	n	n	n	n
O=C(c1ccc2c(c1)ncn2C1CCCCC1)N1CCC2(CC1)OCCO2	n	n	n	n	n	n
CC(C)OCCCNC(=O)c1c(N)n(Cc2cccs2)c2nc3ccccc3nc12	n	12.1	n	41.1	10.7	n
CCCCc1nc(N2CCNCC2)c(C#N)c2c1CSC(C)(C)C2	n	n	n	n	10	x
c1cc2n(c1)-c1c(ccc3c1OCO3)CNC2c1ccc2c(c1)OCO2 (centres undefined)	n	n	n	n	n	n
COc1cccc(OC)c1C1=NCC(=O)Nc2c1oc1ccc(Br)cc21	n	n	80	n	n	71
CCC(=NCc1ccc(F)cc1)c1c(O)n(C)c(=O)n(C)c1=O	n	n	n	n	n	n
CCS(=O)(=O)N1CCCC(C(=O)N2CCC3(CC2)OCCO3)C1 (centres undefined)	n	n	n	n	n	n
CCCCCCn1c(N)c(C(=O)NCCN2CCOCC2)c2nc3ccccc3nc21	n	10	n	n	n	n
CN1C[C@H](CNC(=O)OCc2ccccc2)C[C@@H]2c3cccc4c3c(cn4C)C[C@H]21	n	n	n	85.4	21.5	x
O=C(NC[P+](=O)O)OCc1ccccc1	n	n	n	n	n	n
CC(C)(C)c1ccc(O)c(CN2CCN(c3ccccc3)CC2)c1	n	n	n	n	n	64
Nc1c(C(=O)NCc2ccco2)c2nc3ccccc3nc2n1CCN1CCCCC1	n	11.4	n	n	n	x
COc1cc2c(cc1OC)C(C(=O)N1CCC3(CC1)OCCO3)C(c1ccccc1F)N(C)C2=O (centres undefined)	x	x	n	n	n	n
